In brackets after ≈: the same amount, converted by molar mass.
Legend:
Format in all cases: functional
[1] = test system: Escherichia coli; assay: Antibacterial activity against Escherichia coli Vogel after subcutaneous administration in mouse; settings: Escherichia coli, sc; read-out: PD50
[2] = test system: Streptococcus pyogenes; assay: Antibacterial activity measured as mouse protection against Streptococcus pyogenes C 203 after subcutaneous administration; settings: for ED50: Streptococcus pyogenes, C 203, sc, read-out: PD50
[3] = test system: Enterobacter cloacae; assay: Minimum inhibitory concentration in vitro against Enterobacter cloacae MA 2646
[4] = test system: Escherichia coli; assay: Antibacterial activity in vitro against Escherichia coli Vogel
Procedure, shortened: (§1)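 Standard microtitration broth assay against a panel of 10 Gram-positive and Gram-negative organisms. MIC read in µg/mL and averaged over multiple experiments.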

[5] = test system: Pseudomonas aeruginosa; assay: Minimum inhibitory concentration was evaluated in vitro against Pseudomonas aeruginosa UI-18; procedure, shortened: as §1
[6] = test system: Providencia rettgeri; assay: Minimum inhibitory concentration was evaluated in vitro against Providencia rettgeri M1771; procedure, shortened: as §1
[7] = test system: Klebsiella pneumoniae; assay: Minimum inhibitory concentration was evaluated in vitro against Klebsiella pneumoniae MGH2; procedure, shortened: as §1
[8] = test system: Staphylococcus aureus; assay: Minimum inhibitory concentration was evaluated in vitro against Staphylococcus aureus H 228; procedure, shortened: as §1
[9] = test system: Escherichia coli; assay: Antibacterial activity against Escherichia coli Vogel after oral administration in mouse; settings: for ED50: Escherichia coli, po, read-out: PD50
[10] = test system: Streptococcus pyogenes; assay: Minimum inhibitory concentration was evaluated in vitro against Streptococcus pyogenes C 203; procedure, shortened: as §1
[11] = test system: Staphylococcus aureus; assay: Minimum inhibitory concentration was evaluated in vitro against Staphylococcus aureus UC 76; procedure, shortened: as §1
[12] = test system: Streptococcus pneumoniae; assay: Minimum inhibitory concentration was evaluated in vitro against Streptococcus pneumoniae SV-1; procedure, shortened: as §1
[13] = test system: Enterococcus faecalis; assay: Minimum inhibitory concentration was evaluated in vitro against Enterococcus faecalis MGH-2; procedure, shortened: as §1
[14] = test system: Streptococcus pyogenes; assay: Compounds were evaluated in vivo for antibacterial activity for mouse protection against Streptococcus pyogenes C 203 after oral administration; settings: for ED50: Streptococcus pyogenes, C 203, po, read-out: PD50
[15] = Enterobacter cloacae, read-out: MIC
[16] = Escherichia coli, read-out: MIC
[17] = Pseudomonas aeruginosa, read-out: MIC
[18] = Providencia rettgeri, read-out: MIC
[19] = Klebsiella pneumoniae, read-out: MIC
[20] = Staphylococcus aureus, read-out: MIC
[21] = Streptococcus pyogenes, read-out: MIC
[22] = Streptococcus pneumoniae, read-out: MIC
[23] = Enterococcus faecalis, read-out: MIC

| SMILES | ED50 [1] [mg/kg] | ED50 [2] [mg/kg] | MIC [3, 15] [µg/mL] | MIC [4, 16] [µg/mL] | MIC [5, 17] [µg/mL] | MIC [6, 18] [µg/mL] | MIC [7, 19] [µg/mL] | MIC [8, 20] [µg/mL] | ED50 [9] [mg/kg] | MIC [10, 21] [µg/mL] | MIC [11, 20] [µg/mL] | MIC [12, 22] [µg/mL] | MIC [13, 23] [µg/mL] | ED50 [14] [mg/kg] | further results |
| --- | --- | --- | --- | --- | --- | --- | --- | --- | --- | --- | --- | --- | --- | --- | --- |
| CC(N)C1CCN(c2c(F)cc3c(=O)c(C(=O)O)cn(C4CC4)c3c2F)C1 (racemic) | 0.3 | 0.1 | 0.013 (≈ 0.0344 µM) | 0.013 (≈ 0.0344 µM) | 0.4 (≈ 1.06 µM) | 0.025 (≈ 0.0662 µM) | 0.013 (≈ 0.0344 µM) | 0.013 (≈ 0.0344 µM) | 2 | 0.006 (≈ 0.0159 µM) | 0.003 (≈ 0.00795 µM) | 0.006 (≈ 0.0159 µM) | 0.006 (≈ 0.0159 µM) | 0.4 | – |
| CCn1cc(C(=O)O)c(=O)c2cc(F)c(N3CCC(N)C3)c(F)c21 (centres undefined) | 1 | 7 | – | 0.05 (≈ 0.148 µM) | 0.2 (≈ 0.593 µM) | 0.1 (≈ 0.296 µM) | 0.1 (≈ 0.296 µM) | 0.2 (≈ 0.593 µM) | 3 | – | 0.05 (≈ 0.148 µM) | – | – | 21 | – |
| CCNCC1CCN(c2cc3c(cc2F)c(=O)c(C(=O)O)cn3C2CC2)C1 (centres undefined) | 3 | 5 | – | – | – | – | – | – | – | – | 0.013 (≈ 0.0348 µM) | – | – | – | – |
| CC1(CN)CCN(c2c(F)c(N)c3c(=O)c(C(=O)O)cn(C4CC4)c3c2F)C1 (centres undefined) | 1 | 1 | 0.1 (≈ 0.255 µM) | 0.2 (≈ 0.51 µM) | 0.8 (≈ 2.04 µM) | 0.2 (≈ 0.51 µM) | 0.1 (≈ 0.255 µM) | 0.013 (≈ 0.0331 µM) | – | 0.013 (≈ 0.0331 µM) | 0.003 (≈ 0.00765 µM) | 0.003 (≈ 0.00765 µM) | 0.025 (≈ 0.0637 µM) | 8 | PD50 [9]: 9 mg/kg |
| CCNCC1CCN(c2nc3c(cc2F)c(=O)c(C(=O)O)cn3-c2ccc(F)cc2F)C1 (centres undefined) | 4 | 3 | 0.2 (≈ 0.448 µM) | 0.2 (≈ 0.448 µM) | 1.6 (≈ 3.58 µM) | 0.8 (≈ 1.79 µM) | 0.4 (≈ 0.896 µM) | 0.1 (≈ 0.224 µM) | 6 | 0.1 (≈ 0.224 µM) | 0.025 (≈ 0.056 µM) | 0.1 (≈ 0.224 µM) | 0.2 (≈ 0.448 µM) | 8 | – |
| CCn1cc(C(=O)O)c(=O)c2cc(F)c(N3CCC(CN)C3)c(F)c21 (centres undefined) | 1 | 5 | 0.2 (≈ 0.569 µM) | 0.1 (≈ 0.285 µM) | 0.4 (≈ 1.14 µM) | 0.4 (≈ 1.14 µM) | 0.4 (≈ 1.14 µM) | 0.1 (≈ 0.285 µM) | 90 | 0.05 (≈ 0.142 µM) | 0.1 (≈ 0.285 µM) | 0.1 (≈ 0.285 µM) | 0.1 (≈ 0.285 µM) | 100 | – |
| CCNCC1CCN(c2c(F)c(N)c3c(=O)c(C(=O)O)cn(C4CC4)c3c2F)C1 (centres undefined) | 2 | 3 | 0.05 (≈ 0.123 µM) | 0.05 (≈ 0.123 µM) | 0.2 (≈ 0.492 µM) | 0.1 (≈ 0.246 µM) | 0.05 (≈ 0.123 µM) | 0.013 (≈ 0.032 µM) | 16 | 0.013 (≈ 0.032 µM) | 0.003 (≈ 0.00738 µM) | 0.003 (≈ 0.00738 µM) | 0.025 (≈ 0.0615 µM) | 5 | – |
| CN[C@H](C)[C@H]1CCN(c2c(F)c(N)c3c(=O)c(C(=O)O)cn(C4CC4)c3c2F)C1 | – | – | – | – | – | – | – | – | – | – | – | – | – | – | PD50 [2]: 13 mg/kg; MIC [3]: 0.2 µg/mL (≈ 0.492 µM); MIC [4]: 0.2 µg/mL (≈ 0.492 µM); MIC [5]: 3.1 µg/mL (≈ 7.63 µM); MIC [6]: 0.8 µg/mL (≈ 1.97 µM); MIC [7]: 0.8 µg/mL (≈ 1.97 µM); MIC [8]: 0.1 µg/mL (≈ 0.246 µM); MIC [10]: 0.2 µg/mL (≈ 0.492 µM); MIC [11]: 0.05 µg/mL (≈ 0.123 µM); MIC [12]: 0.2 µg/mL (≈ 0.492 µM); MIC [13]: 0.2 µg/mL (≈ 0.492 µM); PD50 [14]: 13 mg/kg |
| CC(N)C1CCN(c2c(F)cc3c(=O)c(C(=O)O)cn(C4CC4)c3c2C(F)(F)F)C1 (stereo in doubt; 36F-R,R) | – | – | 0.4 (≈ 0.936 µM) | – | – | 0.8 (≈ 1.87 µM) | – | – | – | – | – | – | – | – | PD50 [2]: 2 mg/kg; MIC [4]: 0.8 µg/mL (≈ 1.87 µM); MIC [5]: 6.3 µg/mL (≈ 14.7 µM); MIC [7]: 0.8 µg/mL (≈ 1.87 µM); MIC [8]: 0.1 µg/mL (≈ 0.234 µM); MIC [10]: 0.1 µg/mL (≈ 0.234 µM); MIC [11]: 0.025 µg/mL (≈ 0.0585 µM); MIC [12]: 0.1 µg/mL (≈ 0.234 µM); MIC [13]: 0.2 µg/mL (≈ 0.468 µM); PD50 [14]: 3 mg/kg |
| CCN[C@H](C)[C@@H]1CCN(c2c(F)cc3c(=O)c(C(=O)O)cn(C4CC4)c3c2C(F)(F)F)C1 | – | 0.8 | 1.6 (≈ 3.51 µM) | 0.8 (≈ 1.76 µM) | 6.3 (≈ 13.8 µM) | 3.1 (≈ 6.81 µM) | 1.6 (≈ 3.51 µM) | 0.05 (≈ 0.11 µM) | – | 0.1 (≈ 0.22 µM) | 0.05 (≈ 0.11 µM) | 0.05 (≈ 0.11 µM) | 0.1 (≈ 0.22 µM) | 2 | – |
| O=C(O)c1cn(C2CC2)c2cc(N3CCNCC3)c(F)cc2c1=O [CIPROFLOXACIN] | 0.3 | – | – | – | – | – | 0.05 (≈ 0.151 µM) | 3.1 (≈ 9.36 µM) | 1 | – | – | 1.6 (≈ 4.83 µM) | – | – | – |
| CCNCC1CCN(c2c(F)cc3c(=O)c(C(=O)O)cn(C4CC4)c3c2C(F)(F)F)C1 (centres undefined) | 2 | 1 | – | – | – | – | – | – | 5 | – | 0.025 (≈ 0.0566 µM) | – | – | 2 | – |
